Results taken from ChEMBL document CHEMBL4020774, “Anti-influenza activity of monoterpene-containing substituted coumarins” (Bioorg Med Chem Lett, 2017).
The source made the active and inactive calls. The calls are words filed in the database; no cut-off is given here.

Assays:
[1] = Selectivity index, ratio of CC50 for MDCK cells to IC50 for Influenza A virus (A/California/07/09(H1N1)) pdm09 infected in MDCK cells; assay type: toxicity, cell-based; details: dog; read-out: Ratio CC50/IC50
[2] = Cytotoxicity against MDCK cells after 48 hrs by MTT assay; assay type: cell-based, Canis lupus familiaris; details: dog
Method in brief: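 Uninfected MDCK cells were exposed to three-fold compound dilutions in MEM for 48 h at 36°C, 5% CO2, then washed with PBS. MTT ([…] in PBS) was added for 1 h, and formazan was dissolved in DMSO.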

[3] = Antiviral activity against Influenza A virus (A/California/07/09(H1N1)) pdm09 infected in MDCK cells pretreated for 1 hr followed by viral infection incubated for 24 hrs measured after 48 hrs by hemagglutination test; assay type: functional, cell-based, Influenza A virus (A/California/07/2009(H1N1))
Method in brief: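 MDCK cells preincubated with compound for 1 h at 36°C, each concentration in triplicate, then infected (moi 0.01) for 24 h at 36°C, 5% CO2. Supernatant virus titer was read by hemagglutination after 48 h culture in MDCK cells at 36°C.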

Influenza A virus [4] = assay: Antiviral activity against Influenza A virus (A/Puerto Rico/8/34(H1N1)) infected in MDCK cells at 500 uM after 4 to 8 hrs post infection by MTT assay; assay type: functional, cell-based; details: A/Puerto Rico/8/1934(H1N1)
Method in brief: (§1)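 Time-of-addition assay in MDCK cells. Virus was adsorbed at m.o.i. 10 for 1 h at 4°C, unbound virions were washed off with MEM, and cells were incubated for 8 h at 36°C, 5% CO2 (start = 0 h). Compound at 500 µM final in MEM was present during set windows between −2 and 8 hpi, then washed out. Titer after 8 h was read as TCID50 by MTT assay.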

Influenza A virus [5] = assay: Antiviral activity against Influenza A virus (A/Puerto Rico/8/34(H1N1)) infected in MDCK cells at 500 uM at 1 to 2 hrs post infection by MTT assay; assay type: functional, cell-based; details: A/Puerto Rico/8/1934(H1N1); method in brief: as §1

Structure (SMILES) | selectivity ratio [1] | CC50 at 48 h [2] | IC50 [3] | Activity (Influenza A virus [4]) | Activity (Influenza A virus [5])
CC1(C)[C@@H]2CC=C(COc3ccc4c5c(c(=O)oc4c3)CCCC5)[C@H]1C2 | 3 | 415 µM | 149 µM |  | 
CC1(C)[C@H]2CC=C(COc3ccc4c5c(c(=O)oc4c3)CCC5)[C@@H]1C2 | 28 | 982 µM | 36 µM | inactive | Active
Cc1cc(=O)oc2cc(OCC3=CC[C@@H]4C[C@H]3C4(C)C)ccc12 | 13 | 130 µM | 10 µM |  | 
Cc1cc(=O)oc2cc(OCC3=CC[C@H]4C[C@@H]3C4(C)C)ccc12 | 9 | 30 µM | 4 µM |  | 
CC(C)=CCC/C(C)=C/COc1ccc2ccc(=O)oc2c1 | 1 | 7 µM | 7 µM |  | 
CC(C)=CCC/C(C)=C/COc1ccc2c(C)cc(=O)oc2c1 | < 3 | 28 µM | > 10 µM |  | 
CC(N)C12CC3CC(CC(C3)C1)C2 (stereo unspecified) [RIMANTADINE] | 9 | 363 µM | 41 µM |  | 
CC1(C)[C@H]2CC=C(COc3ccc4c5c(c(=O)oc4c3)CCCC5)[C@@H]1C2 | 13 | 857 µM | 64 µM |  | 
CC(C)=CCC/C(C)=C/COc1ccc2c3c(c(=O)oc2c1)CCC3 |  | > 888 µM | > 888 µM |  | 
CC1(C)[C@@H]2CC=C(COc3ccc4c5c(c(=O)oc4c3)CCC5)[C@H]1C2 | 4 | 133 µM | 33 µM |  | 
CC(C)=CCC/C(C)=C/COc1ccc2c3c(c(=O)oc2c1)CCCC3 | 1 | 100 µM | > 85 µM |  | 
CC1(C)[C@H]2CC=C(CCOc3ccc4c5c(c(=O)oc4c3)CCCC5)[C@@H]1C2 | 6 | 18 µM | 3 µM |  | 
COc1cccc(COc2ccc3ccc(=O)oc3c2)c1 |  | > 1170 µM | > 1170 µM |  | 
CC1(C)[C@@H]2CC=C(COc3ccc4ccc(=O)oc4c3)[C@H]1C2 | 1 | 7 µM | > 10 µM |  | 
COc1cccc(COc2ccc3c4c(c(=O)oc3c2)CCCC4)c1 |  | > 982 µM | > 982 µM |  | 
COc1cccc(COc2ccc3c(C)cc(=O)oc3c2)c1 | > 1 | > 1120 µM | 1010 µM |  | 
CC1(C)[C@H]2CC=C(COc3ccc4ccc(=O)oc4c3)[C@@H]1C2 | < 3 | 310 µM | > 101 µM |  | 
CC1(C)[C@H]2CC=C(CCOc3ccc4c5c(c(=O)oc4c3)CCC5)[C@@H]1C2 | 41 | > 857 µM | 21 µM |  | 
CC1(C)[C@H]2CC=C(CCOc3ccc4ccc(=O)oc4c3)[C@@H]1C2 | 20 | 10 µM | 0.5 µM |  | 
